A short description of data set [1]: Ratio of minimum drug concentration to ID50 of the compound(Adems strain). It is filed as ADME.
Data set [2] relates to Yellow fever virus. The data set can be described thus: Inhibitory dose of compound required to inhibit cytopathogenic effects yellow fever (virus) with Asibi strain in vero cell. It is filed as functional. As to conditions: read-out: ID50 (the source's name). Background: Damage to the host cells serves as the signal in cytopathic effect assays.
For data set [3], the system named is Yellow fever virus. The data set can be described thus: Tested for inhibition of virus-induced cytopathogenic effect and cytotoxicity of compound against yellow fever (virus) with Asibi strain in vero cell. It is filed as functional.
Data set [4] in a line: Ratio of minimum drug concentration to ID50 of the compound (Indiana strain). The class given is ADME.
For data set [5], the system named is Vesicular stomatitis virus. The data set can be described thus: Tested for inhibition of virus-induced cytopathogenic effect and cytotoxicity of compound against vesicular stomatitis RNA virus with indiana strain in L929 cell. The class given is functional.
For data set [6], the system named is Vesicular stomatitis virus. The data set can be described thus: Inhibitory dose of compound required to inhibit cytopathogenic effects of vesicular stomatitis RNA virus with indiana strain in L929 cells. It is filed as functional.
Data set [7] concerns Human alphaherpesvirus 2. The data set can be described thus: Dose of compound required to inhibit the herpes simplex type-2 MS virus induced cytopathogenic effects. Particulars: read-out: ID50 (the source's name). It is filed as functional. The essentials: (§1)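 Southern Research CPE inhibition test in Vero host cells. Confluent monolayers in 96-well plates received drug (minimum seven concentrations, cytotoxic to noncytotoxic) plus virus at 32 CCID50 per 0.1 mL, in triplicate, with cell, virus and drug-cytotoxicity controls. Incubated at 37 °C, 2% CO2. CPE scored microscopically at 3–4 days. VR = 0.1 × sum of CE-grade differences from virus control, halved for partially cytotoxic wells.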

For data set [8], the system named is Human alphaherpesvirus 1. The data set can be described thus: Degree of inhibition of virus-induced cytopathogenic effect and the degree of cytotoxicity produced by compound against herpes simplex type-1 virus E-377(TK+ ). The class given is functional. The essentials:
as §1

The test system of data set [9] is Human alphaherpesvirus 1. The data set can be described thus: Dose of compound required to inhibit the herpes simplex type-1 virusE-377(TK+ ) induced cytopathogenic effects. It is filed as functional. As to conditions: read-out: ID50 (the source's name). The essentials: as §1
The test system of data set [10] is Human alphaherpesvirus 2. The data set can be described thus: Degree of inhibition of virus-induced cytopathogenic effect and the degree of cytotoxicity produced by compound against herpes simplex type-2 MS virus. The class given is functional. The essentials: as §1
Data set [11] has as its system Human alphaherpesvirus 1. The data set can be described thus: Dose of compound required to inhibit the herpes simplex type-1 virus HF(TK- )induced cytopathogenic effects. The class given is functional. The essentials:
as §1

For data set [12], the system named is Human alphaherpesvirus 1. The data set can be described thus: Degree of inhibition of virus-induced cytopathogenic effect and the degree of cytotoxicity produced by compound against herpes simplex type-1 virus HF(TK- ). It is filed as functional. The essentials:
as §1

Data set [13] deals with Japanese encephalitis virus. The data set can be described thus: Inhibitory dose of compound required to inhibit cytopathogenic effects of Japanese encephalitis virus with […] strain in vero cells. It is filed as functional. As to conditions: read-out: ID50 (the source's name).
Data set [14] concerns Japanese encephalitis virus. The data set can be described thus: Tested for inhibition of virus-induced cytopathogenic effect and cytotoxicity of compound against Japanese encephalitis virus with […] strain in vero cell. It is filed as functional.
Data set [15] concerns unidentified influenza virus. The data set can be described thus: Inhibitory dose of compound required to inhibit cytopathogenic effects of influenza virus with A2/Aichi/2/68 strain in MDCK cells. It is filed as functional. As to conditions: read-out: ID50 (the source's name).
In data set [16] the test system is unidentified influenza virus. The data set can be described thus: Tested for inhibition of virus-induced cytopathogenic effect and cytotoxicity of compound against influenza virus with A2/Aichi/2/68 strain in MDCK cell. It is filed as functional.
In data set [17] the test system is Punta Toro virus. The data set can be described thus: Inhibitory dose of compound required to inhibit cytopathogenic effects of Punta toro virus with adames strain in vero cells. Particulars: read-out: ID50 (the source's name). The class given is functional.
The subject of data set [18] is Punta Toro virus. The data set can be described thus: Tested for inhibition of virus-induced cytopathogenic effect and cytotoxicity of compound against Punta toro virus with adames strain in vero cell. The class given is functional.

Values after ≈ are worked out from the molar mass of the structure shown. Values joined by “and” are separate entries in the source; they are usually repeats but may differ in a detail not shown here. Equal values may be shown once.

`c1c[se]cn1` [SELENAZOLE]: the selectivity ratio in [1] (read-out: Therapeutic ratio) came out at 1.8. Moreover, the IC50 in the data set on Yellow fever virus [2] was determined as 0.6 µg/mL (≈ 4.54 µM). Further, the Virus rating with Yellow fever virus [3] worked out at 2.4.
For `Nc1nccc2c1ncn2[C@@H]1C[C@H](CO)[C@@H](O)[C@H]1O` [3-DEAZAARISTEROMYCIN A], the Therapeutic index in data set [4] is reported as 1.6. Also, in data set [4] (read-out: Therapeutic index), the selectivity ratio was determined as 2.3. The Virus rating in data set [5] was 2.1 and 3. In data set [6], the ID50 is 4.3 µg/mL and 2 µg/mL.
Turning to `Nc1ncnc2c1ncn2[C@@H]1O[C@H](CO)[C@@H](O)[C@@H]1O` [VIDARABINE], the IC50 came out at 49.9 µg/mL (≈ 187 µM) with Human alphaherpesvirus 2 [7]; 13.6 µg/mL (≈ 50.9 µM) in the data set with Human alphaherpesvirus 1 [9]; 2.1 µg/mL (≈ 7.86 µM) with Human alphaherpesvirus 1 [11] (Human alphaherpesvirus 1, read-out: ID50 (the source's name)). Besides, the Virus rating with Human alphaherpesvirus 1 [8] was 1.8; in the data set with Human alphaherpesvirus 2 [10], 1.3; in the data set on Human alphaherpesvirus 1 [12], 3.3 and 2.9. In the data set on Human alphaherpesvirus 1 [11], this compound showed an ID50 of 1.9 µg/mL (≈ 7.11 µM).
With `Nc1nc2c(ncn2COCCO)c(=O)[nH]1` [ACYCLOVIR], the IC50 with Human alphaherpesvirus 2 [7] turned out to be 5.3 µg/mL (≈ 23.5 µM); in the data set with Human alphaherpesvirus 1 [9], 0.7 µg/mL (≈ 3.11 µM). In addition, the Virus rating with Human alphaherpesvirus 1 [8] was determined as 6.7; in the data set with Human alphaherpesvirus 2 [10], 4.5.
For `NC(=O)c1ncn([C@@H]2O[C@H](CO)[C@@H](O)[C@H]2O)n1` [RIBAVIRIN], the IC50 turned out to be 3 µg/mL (≈ 12.3 µM) in [13], 18.7 µg/mL (≈ 76.6 µM) in data set [15] and 20.1 µg/mL (≈ 82.3 µM) with Punta Toro virus [17]. Moreover, the Virus rating in data set [14] is listed as 2.4; in [16], 3.6; in the data set on Punta Toro virus [18] it was 1.8. Further, the selectivity ratio in data set [1] (read-out: Therapeutic index) turned out to be 5.

(Values after ChEMBL document CHEMBL1124192, “Cyclopentenylcytosine. A carbocyclic nucleoside with antitumor and antiviral properties” (J Med Chem, 1988).)
